The text below walks through data of ChEMBL document CHEMBL4431338, “Design, synthesis and biological evaluation of novel hamamelitannin analogues as potentiators for vancomycin in the treatment of biofilm related Staphylococcus aureus infections” (Bioorg Med Chem, 2016).

In series [1] the test system is Staphylococcus aureus. The experiment in a line: Potentiation of vancomycin-mediated reduction in CFU per biofilm of Staphylococcus aureus Mu50 after 24 hrs. The series is classed as functional, organism-based. The settings on record: Mu50, 24 h.
Series [2] concerns Staphylococcus aureus. The experiment in a line: Potentiation of vancomycin-mediated reduction in CFU per biofilm of Staphylococcus aureus Mu50 preincubated for 20 hrs followed by vancomycin addition measured after 24 hrs. The series is classed as functional, organism-based. In short, it runs like this:
(§1)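 Inoculum: overnight MH culture resuspended in 2× MH at OD590 0.2. Analogue present during 4 h adhesion at 37 °C, then after a saline wash for 20 h more at 37 °C. Biofilms then rinsed and exposed to vancomycin (20 μg/ml) alone in saline for 24 h at 37 °C. Line 5 uses analogue at 100 μM; line 4 uses lower concentrations, with EC50 as the level doubling vancomycin killing. CFU/biofilm counted by plating after vortex/sonication, as % reduction vs untreated control. n ≥ 9.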

Series [3] deals with Staphylococcus aureus. In words: Potentiation of vancomycin-mediated reduction in CFU per biofilm of Staphylococcus aureus Mu50 preincubated with compound at 100 uM for 20 hrs followed by vancomycin addition measured after 24 hrs (reference value: 30 +/- 14%). Type of series: functional. Details: scale not given: the % may be the effect or the level left. Put shortly:
as §1

In series [4] the test system is Staphylococcus aureus. In words: Growth inhibition of Staphylococcus aureus Mu50 after 20 hrs by broth microdilution method. The series is classed as organism-based. The settings on record: in vitro. Put shortly:
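S. aureus Mu50 grown in Mueller–Hinton broth at 37 °C, aerobic; MICs determined in triplicate in flat-bottom 96-well microtiter plates following an earlier published method.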
For orientation: Dilution methods test growth across graded concentrations, often in twofold steps.

The test system of series [5] is Staphylococcus aureus. The experiment in a line: Potentiation of vancomycin-mediated reduction in CFU per biofilm of Staphylococcus aureus Mu50 at 100 uM after 24 hrs (reference value: 30 +/- 14%). Type of series: functional. Details: scale not given: the % may be the effect or the level left.

With `O=C(NC[C@]1(O)CO[C@H](CNC(=O)c2ccccc2Cl)[C@H]1O)c1ccccc1`, the EC50 in series [1] and in series [2] was 0.389 µM each time.

For the molecule `O=C(NC[C@]1(O)CO[C@H](CNS(=O)(=O)C(F)(F)F)[C@H]1O)c1ccccc1`, the figures for the Activity in series [3] and in series [5] were 71% and 57%, respectively. In addition, in series [4], the MIC is over 500 µM.

Regarding `O=C(NC[C@@H]1OC[C@@](O)(CNC(=O)c2ccccc2)[C@@H]1O)c1ccccc1`, the values for the Activity in series [3] and in series [5] were 48% and 44%, respectively. The MIC in series [4] is over 500 µM. In addition, the EC50 (usually the concentration needed to bring the measured effect to its halfway point) in series [1] is over 250 µM; in series [2] it was 224 µM.

For the molecule `O=C(NC[C@]1(O)CO[C@H](CNS(=O)(=O)c2ccc(-c3ccccc3)cc2)[C@H]1O)c1ccccc1`, the Activity in series [3] was determined as 84%; in series [5], 83%. The molecule further displayed an MIC in series [4] of over 500 µM.

For the molecule `O=C(NC[C@]1(O)CO[C@H](Cn2cc(-c3ccccc3)nn2)[C@H]1O)c1ccccc1`, the Activity in series [3] is reported as 46%; in series [5] it was 66%. Further, in series [4], the MIC is over 500 µM.

Take `O=C(NC[C@]1(O)CO[C@H](CNC(=S)Nc2ccccc2)[C@H]1O)c1ccccc1`: the Activity in series [3] was 80%; in series [5], 73%. The same molecule came in with an MIC in series [4] of over 500 µM.

With `O=C(NC[C@H]1OC[C@@](O)(CNC(=O)c2ccccc2)[C@@H]1O)c1ccccc1`, the Activity in series [3] is recorded as 66%; in series [5], 65%. This molecule registered an MIC in series [4] of over 500 µM. Further, the EC50 in series [1] stood at 124 µM; in series [2], 97 µM.

For the molecule `CS(=O)(=O)NC[C@H]1OC[C@@](O)(CNC(=O)c2ccccc2)[C@@H]1O`, the figures for the Activity in series [3] and in series [5] were 69% and 62%, respectively. The same molecule yielded an MIC in series [4] of over 500 µM.

Take `O=C(NC[C@]1(O)CO[C@H](CNC(=O)c2ccccc2OC(F)(F)F)[C@H]1O)c1ccccc1`: the Activity in series [3] is listed as 78%; in series [5], 69%. The molecule also registered an MIC in series [4] of over 500 µM. Besides, the EC50 in series [1] is 56.7 µM; in series [2] it was 26.4 µM.

Take `O=C(NC[C@]1(O)CO[C@H](CNCc2ccccc2)[C@H]1O)c1ccccc1`: the Activity in series [3] is on record as 81%; in series [5] it was 78%. In series [4], this molecule showed an MIC of over 500 µM. Besides, the half-maximal effective concentration (EC50) in series [1] was 45.1 µM; in series [2] it was 41.2 µM.

In the case of `CN(C[C@H]1OC[C@@](O)(CNC(=O)c2ccccc2)[C@@H]1O)C(=O)c1ccccc1`, the Activity in series [3] is 94%; in series [5] it was 90%. Moreover, the MIC in series [4] was over 500 µM. Moreover, the EC50 turned out to be 24.3 µM in series [1] and 8.5 µM in series [2].

Regarding `O=C(NC[C@]1(O)CO[C@H](CNC(=O)c2ccccc2OC(F)F)[C@H]1O)c1ccccc1`, the Activity in series [3] was 81%; in series [5], 78%. For the same molecule, the MIC in series [4] is over 500 µM. Moreover, the EC50 turned out to be 25.7 µM in series [1] and 31 µM in series [2].

For the molecule `O=C(NC[C@]1(O)CO[C@H](CNC(=O)c2ccccc2I)[C@H]1O)c1ccccc1`, the results for the Activity in series [3] and in series [5] were 96% and 84%, respectively. The molecule also returned an MIC in series [4] of over 500 µM. Besides, the EC50 in series [1] was found to be 20.4 µM; in series [2], 1.9 µM.

Consider `CC(C)S(=O)(=O)NC[C@H]1OC[C@@](O)(CNC(=O)c2ccccc2)[C@@H]1O`, for which the results for the Activity in series [3] and in series [5] were 72% and 67%, respectively. Moreover, the MIC in series [4] was over 500 µM.

`Cc1ccc(S(=O)(=O)NC[C@H]2OC[C@@](O)(CNC(=O)c3ccccc3)[C@@H]2O)cc1`: the Activity in series [3] turned out to be 83%; in series [5], 74%. The MIC in series [4] is over 500 µM.

Turning to `O=C(NC[C@]1(O)CO[C@H](CN2Cc3ccccc3C2=O)[C@H]1O)c1ccccc1`, the Activity in series [3] came to 75%; in series [5], 70%. For the same molecule, in series [4], the MIC is over 500 µM. Besides, the concentration for a half-maximal effect (EC50) in series [1] worked out at 60.2 µM; in series [2], 57.7 µM.

Turning to `CCS(=O)(=O)NC[C@H]1OC[C@@](O)(CNC(=O)c2ccccc2)[C@@H]1O`, the Activity in series [3] was 49%; in series [5] it was 47%. Also, in series [4], the MIC was over 500 µM.

As to `O=C(NC[C@]1(O)CO[C@H](Cn2nncc2-c2ccccc2)[C@H]1O)c1ccccc1`, the results for the Activity in series [3] and in series [5] were 53% and 26%, respectively. Also, the MIC in series [4] is over 500 µM.

For `O=C(NC[C@]1(O)CO[C@H](CNS(=O)(=O)c2ccccc2)[C@H]1O)c1ccccc1`, the Activity in series [3] is 78%; in series [5], 69%. In addition, in series [4], the MIC was over 500 µM.

Take `O=C(NC[C@H]1OC[C@@](O)(CNC(=O)c2ccccc2)[C@@H]1O)Nc1ccccc1`: the Activity is given as 76% in series [3] and 81% in series [5]. This molecule registered an MIC in series [4] of over 500 µM.

Consider `O=C(NC[C@]1(O)CO[C@H](CNS(=O)(=O)c2ccccc2Cl)[C@H]1O)c1ccccc1`, for which the Activity stood at 65% in series [3] and 73% in series [5]. The same molecule registered an MIC in series [4] of over 500 µM.

For `O=C(NC[C@]1(O)CO[C@H](CNS(=O)(=O)c2ccc(Cl)cc2)[C@H]1O)c1ccccc1`, the Activity amounted to 86% in series [3] and 85% in series [5]. For the same molecule, in series [4], the MIC was over 500 µM. Further, the EC50 in series [1] was 27.8 µM; in series [2], 23.5 µM.

In the case of `O=C(NC[C@]1(O)CO[C@H](CNC(=O)c2ccccc2Br)[C@H]1O)c1ccccc1`, the values for the Activity in series [3] and in series [5] were 96% and 82%, respectively. For the same molecule, the MIC in series [4] was over 500 µM. Moreover, the EC50 in series [1] worked out at 19.7 µM; in series [2] it was 9.8 µM.

`O=C(OC[C@H]1OC(O)[C@@](O)(COC(=O)c2cc(O)c(O)c(O)c2)[C@@H]1O)c1cc(O)c(O)c(O)c1` (stereo partly drawn) [HAMAMELITANNIN]: the Activity in series [3] and in series [5] was 57% throughout. In series [4], this molecule came in with an MIC of over 500 µM. In addition, the results for the EC50 in series [1] and in series [2] were 165 µM and 146 µM, respectively.
